In ChEMBL document CHEMBL1123886 (J Med Chem, 1987):
Calls of active or inactive are those of the source. The rule behind the calls is not given here.

Experiments:
[1] = Lipophilicity (Rm).; format: physicochemical
HCT-8 = assay: Ability to inhibit the growth of human colon tumor HCT-8 cells in vitro.; format: functional, cell-based
Outline: (§1)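 Cultured leukemia L1210 or human colon tumor HCT-8 cells were exposed to drug for 40 h.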

L1210 = assay: Ability to inhibit the growth of leukemia L1210 cells in vitro.; format: functional, cell-based; details: Mus musculus; outline: as §1
[2] = test system: Lewis lung carcinoma cell line; assay: Optimal dose required to inhibit the LL Lewis lung carcinoma model cells in vivo administered intraperitoneally; format: functional, Mus musculus
Outline: (§2)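 Mice were inoculated iv with 10^6 Lewis lung carcinoma cells. OD is the optimal dose in mg/kg per day. Lifespan increase above 40% is significant, and long-term survival was scored at 60 days.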

[3] = test system: Lewis lung carcinoma cell line; assay: (§3) Optimal dose required to inhibit the LL (Lewis lung carcinoma model) cells in vivo administered intraperitoneally; NA= not active; format: functional
Outline: (§4)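 Groups of 6. Optimal dose is in mg/kg per day. ILSmax is the % lifespan increase over untreated tumor-bearing controls at the optimal dose; above 40% counted significant. Cures are 60-day survivors.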

Mus musculus = species: Mus musculus; assay: Percent increase in life span of the drug treated tumor bearing animals vs nontreated tumor bearing controls was determined against P388/ADR cells;NA= not active; format: functional, organism-based
Outline: (§5)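 Mice were inoculated ip with 10^6 P388 or ADR/P388 cells. OD is the optimal dose in mg/kg per day. ILSmax is the % lifespan increase over untreated tumor-bearing controls at the OD; above 20% is significant. Long-term survival was scored at 50 days.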

P388/ADR [4] = assay: Optimal dose required to inhibit the P388/ADR cells in vivo after intraperitoneal administration.; format: functional, Mus musculus; design: unit: mg/kg/day
P388 [5] = assay: Optimal dose required to inhibit the P388 intraperitoneal administration.; format: functional, Mus musculus; design: unit: mg/kg/day
P388 [6] = assay: Percent increase in life span of the drug-treated tumor-bearing animals vs nontreated tumor-bearing controls with P388 leukemia cells.; format: functional, Mus musculus
Outline: (§6)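 Groups of 6. Optimal dose is in mg/kg per day. ILSmax is the % lifespan increase over untreated tumor-bearing controls at the optimal dose; above 20% counted significant. Cures are 50-day survivors.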

poly[d(A-T)] = assay: Binding constant for poly[d(A-T)] by ethidium bromide displacement
[7] = test system: Lewis lung carcinoma cell line; assay: Percent increase in life span of the drug treated tumor bearing animals vs nontreated tumor bearing controls was determined against LL (Lewis lung carcinoma model) cells;NA= not active; format: functional; outline: as §4
[8] = test system: Lewis lung carcinoma cell line; assay: Optimal dose to inhibit the LL (Lewis lung carcinoma model) cells in vivo after intraperitoneal administration.; format: functional, Mus musculus; design: unit: mg/kg/day; outline: as §2
P388/ADR [9] = assay: Percent increase in life span, of the drug-treated tumor-bearing animals vs nontreated tumor-bearing controls with P388/ADR cells.; format: functional, Mus musculus; outline: as §6
[10] = The compound was evaluated for its acid dissociation constant; format: ADME
P388 [11] = assay: Optimal dose required to inhibit the P388 intraperitoneally; format: functional, Mus musculus; outline: as §6
Nucleic Acid = assay: Binding constant (1/M) to poly[d(A-T)] by ethidium bromide displacement; format: nucleic-acid assay
[12] = test system: Lewis lung carcinoma cell line; assay: as §3; format: functional, Mus musculus; outline: as §2
P388 [13] = assay: Percent increase in life span of the drug treated tumor bearing animals vs nontreated tumor bearing controls was determined against P388 leukemia cells; NA = not active; format: functional; details: Mus musculus; outline: as §5

With `CNc1cc(NC(=O)OC)ccc1Nc1c2ccccc2nc2ccc(C)cc12` the Rm [1] was 0.7, the IC50 (HCT-8) was 850 nM and the IC50 (L1210) was 436 nM. For the same molecule, the OD [2] was 13.3, the ILS max ([3]; Mus musculus) was “inactive” and the ILS max (Mus musculus) was “inactive”. The OD (P388/ADR [4]) was 45, the OD (P388 [5]) was 45 and the ILS max (P388 [6]) was 69. It also gave a Log K (poly[d(A-T)]) of 5.62.
Molecule `CNc1cc(NC(=O)OC)ccc1Nc1c2ccccc2nc2c(Cl)cccc12` has a Rm [1] of 0.42, an IC50 (HCT-8) of 4500 nM and an IC50 (L1210) of 906 nM. The ILS max ([7]; Mus musculus) was “inactive”, the OD [8] was 65 and the ILS max (P388/ADR [9]) was 22. It also gave an OD (P388/ADR [4]) of 45, an OD (P388 [5]) of 30 and an ILS max (P388 [6]) of 30. It also gave a Log K (poly[d(A-T)]) of 6.3.
For `CNc1cc(NP(=O)(OC)OC)ccc1Nc1c2ccccc2nc2ccccc12`, the Rm [1] was 0.32, the pKa [10] was 8.09 and the OD (P388 [11]) was 13.3. For the same molecule, the “Log K” value (Nucleic Acid) was 6.82.
With `CNc1cc(NC(=O)OC)ccc1Nc1c2ccccc2nc2ccccc12` the Rm [1] was 0.51, the pKa [10] was 7.95 and the IC50 (HCT-8) was 290 nM. For the same molecule, the IC50 (L1210) was 284 nM, the OD [2] was 30 and the ILS max [3] was 112. For the same molecule, the ILS max (P388/ADR [9]) was 50, the OD (P388/ADR [4]) was 45 and the OD (P388 [5]) was 30. For the same molecule, the ILS max (P388 [6]) was 132 and the Log K (poly[d(A-T)]) was 6.35.
In the case of `CNc1cc(NC(=O)OC)ccc1Nc1c2ccccc2nc2cc(C)ccc12`, the Rm [1] is reported as 0.78, the IC50 (HCT-8) is reported as 270 nM and the IC50 (L1210) is reported as 152 nM. The ILS max [7] was 58, the OD [12] was 8.9 and the ILS max (Mus musculus) was “inactive”. It also gave an OD (P388/ADR [4]) of 13.3, an OD (P388 [5]) of 8.9 and an ILS max (P388 [6]) of 105. It also gave a Log K (poly[d(A-T)]) of 6.72.
For `CC(=O)Nc1ccc(Nc2c3ccccc3nc3ccccc23)c(N(C)C)c1`, the Rm [1] was 0.57, the pKa [10] was 7.59 and the ILS max (Mus musculus) was “inactive”. The ILS max (P388 [13]) was “inactive”, the OD (P388/ADR [4]) was 100 and the OD (P388 [5]) was 65. The Log K (poly[d(A-T)]) was 5.58.
